Kir21 block: inhibitors of mouse Kir2.1 inward-rectifier potassium channel; HEK293-Kir2.1, FluxOR thallium flux fluorescence; active compounds read low; B-score at 10 µM; 0.85% of 310,000 active;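 active means fluorescence ratio B-score at or below minus 3 SD of library scores, with starting-brightness B-score within 2 SD, cut at about -4.2 in these data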;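 further: channel flux triggered by added potassium and thallium sulfate stimulus; B-score of peak minus minimum fluorescence over baseline after thallium stimulus; more negative B-score means stronger Kir2.1 block with less thallium influx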
Target sequence (P35561 whole entry, looked up): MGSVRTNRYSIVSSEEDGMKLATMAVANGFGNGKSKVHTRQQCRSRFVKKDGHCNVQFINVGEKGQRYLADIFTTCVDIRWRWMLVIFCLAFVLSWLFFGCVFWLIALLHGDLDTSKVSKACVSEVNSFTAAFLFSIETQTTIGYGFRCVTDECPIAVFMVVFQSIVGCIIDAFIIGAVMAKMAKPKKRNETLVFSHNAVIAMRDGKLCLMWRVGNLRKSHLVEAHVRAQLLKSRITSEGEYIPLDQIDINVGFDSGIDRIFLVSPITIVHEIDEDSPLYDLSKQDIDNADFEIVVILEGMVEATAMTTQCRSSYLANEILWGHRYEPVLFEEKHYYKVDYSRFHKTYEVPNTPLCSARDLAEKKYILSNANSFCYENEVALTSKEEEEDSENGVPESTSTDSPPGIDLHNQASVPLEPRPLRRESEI
KCNQ1 block: inhibitors of human KCNQ1 potassium channel. P51787. B-score at 10 µM. CHO-K1 KCNQ1, FluxOR thallium flux fluorescence; active compounds read high. 1.3% of 310,000 active. AID 2642;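 active means compounds whose thallium flux B-score, printed positive for inhibition, exceeds three library SD while starting fluorescence stays within three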;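 further: channel opened by potassium depolarization with thallium stimulus after 20 min compound exposure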
KCNK9 block: human KCNK9 channel inhibition. HEK293 KCNK9, FluxOR thallium flux fluorescence; active compounds read low. B-score at 10 µM. 1.2% of 310,000 active. AID 488922;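 active means ratio B-score over 3 SD below the library mean, with starting fluorescence within 5 SD of its mean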;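 further: negative B-score means less thallium flux so channel inhibition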
KCNQ1 pot: human KCNQ1 channel potentiation or activation; CHO-K1 KCNQ1, thallium flux FluxOR fluorescence; active compounds read high; B-score at 10 µM; 0.35% of 310,000 active; AID 2648;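 active means fluorescence ratio B-score, a plate-corrected score, at least three library SD, with initial intensity B-score within 5 SD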
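Schedule – 37 °C overnight plating, 90-min dark dye load, 20-min compound pretreatment · System – stable KCNQ1 CHO-K1 line · Probe or stimulus – thallium- and potassium-containing depolarizing buffer · Measured by – kinetic FluxOR fluorescence, 10 s baseline plus 110 s post-stimulus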
hERG rescue: compounds protecting human hERG from proarrhythmic drug block. Q12809. CHO-hERG, FluxOR thallium flux, dofetilide IC70 present. activation (rescue from dofetilide block), less the hit threshold, % at 10 µM. 0.51% of 310,000 active. AID 1511;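 active means activation above the mean of controls blocked by dofetilide plus 5 SD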;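 further: thallium influx through hERG after potassium depolarization seen as dye fluorescence rise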
KCNK3 block: human KCNK3 channel inhibition, primary screen; 0.84% of 340,000 active; B-score at 10 µM; CHO-KCNK3 thallium flux, FluxOR fluorescence; active compounds read low; AID 602410;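 active means B-score under library mean minus 4 SD, starting fluorescence ratio at most library mean plus 5 SD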;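 further: more negative B-score means stronger inhibition of thallium flux through KCNK3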
KCNK3 inh conf: confirmation of human KCNK3 two-pore domain potassium channel inhibitors | ratio percent of control, % at 10 µM | AID 651638 | shares compounds with KCNK3 block | CHO-KCNK3 thallium flux, FluxOR fluorescence; 0% buffer, 100% carvedilol maximal block | 99% of 2,400 active;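 active means ratio percent of control, averaged over triplicates, above buffer control mean plus 5 SD, cut at about 64% in these data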;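 further: ratio is the fluorescence rise from min to max over baseline after thallium stimulus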
KCNK3 uninduced: KCNK3 inhibitor counter-screen hit in non-induced cells | shares compounds with KCNK3 block | 40% of 2,400 active | non-induced KCNK3 parental cells, FluxOR thallium flux; active compounds read low | thallium flux ratio (lower = more inhibition) at 10 µM;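 active means thallium flux ratio, averaged over three wells, more than 5 SD below the buffer control mean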;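 further: host cells are CHO cells without KCNK3 induction; ratio is peak minus trough fluorescence over baseline then normalized to buffer controls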
* = called active by the depositor; i = inactive; / = no result given. Rows were chosen to be rich in hits. Some 3.7% of all compounds tested hit in one or more screens of this group.

SMILES	Kir21 block	KCNQ1 block	KCNK9 block	KCNQ1 pot	hERG rescue	KCNK3 block	KCNK3 inh conf	KCNK3 uninduced
CC(=O)c1sc(NC(=O)c2oc3ccc(F)cc3c2C)nc1C	/	/	/	/	/	i	/	/
COc1ccccc1-n1c(SCC(=O)Nc2ccccc2F)nc2[nH]ncc2c1=O	0.02	i	i	i	-14	-9.6*	114*	i
Cc1nn2c(NCCCn3ccnc3)cc(C(C)C)nc2c1-c1ccccc1	-5*	i	i	i	-19	-12*	115*	0.14*
Oc1ccccc1/C=N/Nc1cccc2cccnc12	-1.1	i	i	i	-9	-11*	98*	i
O=C(CNCc1ccc(F)cc1)Nc1cc(S(=O)(=O)N2CCOCC2)ccc1Cl	/	/	/	/	/	i	/	/
CNC(=O)C1CCN(S(=O)(=O)c2c(C)noc2/C=C/c2cccc(OC)c2)CC1	0.97	i	i	i	-8	i	/	/
COc1ccc(N=Cc2c(O)c3ccccc3n2C(C)=O)cc1	-4.7	i	i	i	-17	-13*	143*	0.098*
N#Cc1ccsc1NC(=O)CN1CCN(S(=O)(=O)c2ccccc2C(F)(F)F)CC1	-0.03	i	i	i	-11	i	/	/
COc1ccccc1N(C)S(=O)(=O)c1ccc(C(=O)Nc2cccc(Br)c2)cc1	/	/	/	/	/	-12*	125*	i
COc1cccc(NC(=O)Nc2cc(C(=O)O)ccc2C)c1	-0.48	i	i	i	-6	i	/	/
Cc1c(S(=O)(=O)Nc2cccc3ccccc23)c(=O)n(C)c(=O)n1C	1.7	i	i	i	-12	i	/	/
CC(C)(C)C(=O)NC(=S)NNC(=O)c1ccncc1	0.91	i	i	i	0	i	/	/
CC(C)(C)c1cc(C(=O)NNc2cc(C(F)(F)F)ccc2Cl)n(Cc2ccccc2)n1	1.9	8*	i	i	-10	-19*	139*	0.13*
COc1ccc(NS(=O)(=O)c2cccc(C(=O)NNC(=O)CNC(=O)c3ccc(C)cc3)c2)cc1	0.25	i	i	i	-12	i	/	/
Cc1ccc(N2CCN(c3ncccc3[N+](=O)[O-])CC2)c(C)c1	0.56	i	i	i	-5	-8.8*	108*	0.15*
O=[N+]([O-])c1cccc(COc2ccccc2CN2CCOCC2)c1	/	/	/	/	/	i	/	/
COc1ccccc1/C=C1\SC(=S)N(N2C(=O)CCCC2=O)C1=O	0.28	i	i	i	-12	-9.4*	105*	i
COC(=O)C1=C(C)N=C2SCCC(=O)N2C1c1ccc(C(=O)OC)cc1 (stereo not given)	0.87	i	i	i	-10	-8.9*	78*	0.15*
O=C(Cn1cc(C(F)(F)F)ccc1=O)N1CCc2ccccc21	/	/	/	/	/	i	/	/
O=C(c1ccccc1)c1ccccc1N/C=C/c1nnnn1-c1ccccc1	0.16	i	i	i	-15	i	/	/
CC1CCN(C(=O)C(C)OC(=O)CSc2ccc([N+](=O)[O-])cc2)CC1 (stereo not given)	/	/	/	/	/	i	/	/
CN1CCN(C(c2ccccn2)c2cc(Cl)c3cccnc3c2O)CC1 (stereo not given)	-0.47	i	i	i	-10	i	/	/
COc1ccccc1-c1coc2c(CN3CCOCC3)c(O)ccc2c1=O	0.97	i	i	i	-6	i	/	/
Cc1ccc(N2CC(C(=O)NC3CCC(C)CC3)CC2=O)cc1 (stereo not given)	0.41	i	i	i	-7	i	/	/
O=C(CCSc1nc(-c2ccco2)cc(C(F)(F)F)n1)N1CCN(c2ccccn2)CC1	1.5	i	i	i	-8	i	/	/
SMILES	Kir21 block	KCNQ1 block	KCNK9 block	KCNQ1 pot	hERG rescue	KCNK3 block	KCNK3 inh conf	KCNK3 uninduced
COc1ccc(CCN2CC(C(=O)NC3CCOCC3)CCC2=O)cc1 (stereo not given)	0.62	i	i	i	-8	i	/	/
CC(CNC(=S)Nc1cc(F)cc(F)c1)CSc1ccc(Cl)cc1 (stereo not given)	-1.1	9*	i	i	-15	-13*	117*	0.14*
CCN(C(=O)CSc1nnc(-c2ccc(F)cc2)n1C)C1CCS(=O)(=O)C1 (stereo not given)	/	/	/	/	/	i	/	/
CN(C)c1ccc(/C=C/C(=O)c2cc(Cl)ccc2O)cc1	0.21	i	i	i	-8	-13*	106*	i
O=C1CCC(C2CCc3cc(O)ccc3C2)C1 (stereo not given)	/	/	/	/	/	i	/	/
CC1CC(C)CN(S(=O)(=O)c2ccccc2[N+](=O)[O-])C1 (stereo not given)	-3.5	i	i	i	-4	i	/	/
CCOC(=O)c1cnc2c(ccc3ccccc32)c1Cl	0.01	i	i	i	-6	i	/	/
CCn1c2ccccc2c2nnc(SCc3ccccc3)nc21	-0.54	i	-6.6*	i	-13	-12*	106*	i
COc1cc(CN(C)CC2CCCN(CCc3cccc(C(F)(F)F)c3)C2)ccc1O (stereo not given)	-1.2	i	i	i	-7	i	/	/
CCOc1ccccc1/C=N/NC(=O)Cc1csc(Nc2cccc(C(F)(F)F)c2)n1	0.53	i	i	i	-3	-8.7*	131*	0.15*
CC(=O)C1=C(C)NC(SCC(=O)c2ccc(Cl)c(Cl)c2)=C(C#N)C1c1ccco1 (stereo not given)	-1.9	i	-7.8*	i	-4	-11*	125*	0.16*
CC1CCCC(C)N1C(=O)COC(=O)Cc1ccc(Cl)cc1 (stereo not given)	1.5	i	i	i	-2	i	/	/
COc1ccccc1N1CCN(C2CCCN(Cc3cccc(O)c3)C2)CC1 (stereo not given)	0.5	i	i	i	-7	i	/	/
CCOc1ccccc1NC(=O)c1cc(-c2cc(OC)c(OC)c(OC)c2)nc2ccccc12	0.8	i	i	i	-21	-9.7*	132*	0.093*
CCCNC(=O)CSc1nc2ccccc2c(=O)n1CCC	1.8	i	i	i	-5	-8.8*	86*	i
COc1ccc(N(CC(=O)NCCSCc2ccco2)S(=O)(=O)c2ccccc2)cc1Cl	-1.9	i	i	i	-3	-10*	106*	i
CCn1c(COc2ccc(C)cc2)nc2ccccc21	-0.75	i	i	i	-5	-12*	112*	i
COC(=O)c1ccc(Cl)c(NC(=O)CN(c2ccc3c(c2)OCO3)S(C)(=O)=O)c1	1.4	i	i	i	-6	i	/	/

Source: PubChem (Johns Hopkins Ion Channel Center)
